High-throughput results deposited in PubChem BioAssay by several laboratories.
HTR2A ag – mouse HTR2A agonism via beta-arrestin recruitment. AID 624169. CHO-K1 mHTR2A beta-arrestin complementation, luminescence; percent of 30 µM serotonin response. activation, % at 7.6 µM. P35363. hit rate 0.66% among 360,000;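 active = activation above a run cutoff, the mean activation of all tested compounds plus 3 SD, cut at about 14% in these data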;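 note: 0% = plate median of compound wells and 100% = 30 µM serotonin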
Target sequence (P35363 whole entry, looked up): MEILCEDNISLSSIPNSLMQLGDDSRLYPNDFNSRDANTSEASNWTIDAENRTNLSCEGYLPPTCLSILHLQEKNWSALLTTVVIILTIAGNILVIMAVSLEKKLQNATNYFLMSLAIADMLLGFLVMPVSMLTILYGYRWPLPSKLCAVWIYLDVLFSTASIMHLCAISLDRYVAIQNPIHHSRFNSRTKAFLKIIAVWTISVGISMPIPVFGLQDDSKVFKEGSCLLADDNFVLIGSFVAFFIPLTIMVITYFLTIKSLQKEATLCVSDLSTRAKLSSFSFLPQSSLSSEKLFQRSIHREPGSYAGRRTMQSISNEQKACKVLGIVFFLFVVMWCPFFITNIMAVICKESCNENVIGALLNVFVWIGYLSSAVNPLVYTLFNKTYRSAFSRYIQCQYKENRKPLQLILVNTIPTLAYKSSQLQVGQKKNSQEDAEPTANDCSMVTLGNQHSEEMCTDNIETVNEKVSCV
Calb FLC – affects C. albicans growth with fluconazole. growth inhibition, % (no concentration beside the values). hit rate 0.57% among 300,000. C. albicans CaCi-2 + fluconazole, Alamar Blue growth, 48 h. AID 1979;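 active = growth inhibition above about 58% in most replicates, limit read from the data, passing the limit was not always enough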;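 note: all wells also contain fluconazole at 8 µg/ml as a sub-toxic cotreatment; 0% = median of DMSO wells and 100% = median of geldanamycin control wells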
SR-BI uptake up – enhances SR-BI lipid uptake from DiI-HDL | hit rate 0.096% among 320,000 | activation, % at 12.5 µM | CHO ldlA[mSR-BI] cells, DiI-HDL uptake fluorescence, 3 h; 100 = double the neutral-control signal | AID 504775;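 active = mean replicate activation of at least 60% and every replicate at or above 60%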;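 note: 0% = median plate neutral-control signal and 100% = twice that signal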
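material = CHO ldlA[mSR-BI] cells | medium = Ham's F12 with 0.5% BSA, HEPES 25 mM, pH 7.4 | reagent = fluorescent DiI-HDL, 10 µg/mL final | compound dosing = single-point compound dose | incubation = 3 h, 37 °C | measured by = bottom-read fluorescence, 550/595 nm | measure = HDL uptake via cellular fluorescence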
Ins promoter up – MIN6 insulin promoter up-regulation | MIN6 insulin promoter-GFP reporter, high-content imaging; hits give high values | z-score at 5 µM | hit rate 0.3% among 190,000;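 active = z-score above 3 at 5 µM with at least 500 cells counted in the well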
SR-BI HDL uptake – mouse SR-BI HDL lipid transfer inhibition. hit rate 0.96% among 320,000. inhibition, % at 12.5 µM. Q61009. AID 488896. ldlA[mSR-BI] CHO cells, DiI-HDL uptake fluorescence, 3 h;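 active = mean replicate inhibition of at least 70% and a set share of replicates each scoring 70 or more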;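 note: 0% = median of neutral control wells and 100% = median of positive control wells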
MIN6 prolif – inducers of beta-cell replication in MIN6 cells; MIN6 cells proliferation, ATPlite luminescence, 48 h; cells starved in 0.2% serum; 100% = growth in 10% serum; proliferation, % at 10 µM; hit rate 0.29% among 330,000; AID 2380;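 active = compounds whose signal lies at least 3.5 SD above the mean of all wells on their plate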;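 note: 0% = DMSO-treated cells in low-serum medium and 100% = 10% serum control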
OPRM1 ag – counter-screen for mouse HTR2A agonists: human mu opioid receptor agonists. shares compounds with HTR2A ag. U2OS OPRM1 beta-arrestin PathHunter, luminescence; DMSO 0%, DAMGO 9.3 µM 100%. activation, % at 9.3 µM. hit rate 5.3% among 2,300. AID 624380;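 active = mean activation above the mean of DMSO-only wells plus 3 SD, cut at about 0.5% in these data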
m5-HT2A ag conf – mouse HTR2A agonism confirmed. shares compounds with HTR2A ag. CHO-K1 PathHunter beta-arrestin recruitment, luminescence; DMSO 0%, 30 µM serotonin 100%. activation, % at 7.6 µM. hit rate 19% among 2,300. AID 624381;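 active = mean activation across triplicates above the hit threshold derived in the original primary screen, cut at about 15% in these data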
* hit, by the source's call; ? = inconclusive; · = not tested or not shown. An excerpt weighted towards active compounds, which were near 2.4% of everything screened.

SMILES | HTR2A ag | Calb FLC | SR-BI uptake up | Ins promoter up | SR-BI HDL uptake | MIN6 prolif | OPRM1 ag | m5-HT2A ag conf
CCCC(=O)N1CCC1(C)C(=O)NS(=O)(=O)c1cccc(C)c1 (stereo not given) | -0.1 | · | · | · | · | · | · | ·
CCC(C)(C)n1nnnc1C(c1ccc(O)c(OC)c1)N1CCN(c2nc3ccccc3s2)CC1 (stereo not given) | 23.7* | 6.2 | -15.5 | -0.88 | 15.5 | -2.5 | -0.6 | 7.1
COc1ccccc1/C=N/NC(=O)c1csc(C)c1C | -3.4 | -5.1 | -33.8 | -0.47 | 33.8 | 0.0 | · | ·
Cc1cc(C)c(C(=O)NC2CCCc3c2cnn3-c2cccc(C)c2C)o1 (stereo not given) | 1.0 | 3.2 | 5.4 | · | -5.4 | -1.4 | · | ·
Cc1cc(C(=O)Nc2ccccc2)c2ccccc2n1 | -0.3 | -20.1 | -13.8 | · | 13.8 | 1.1 | · | ·
Nc1ncnc2c1ncn2[C@@H]1O[C@H](CO)[C@@H](O)[C@H]1O | 28.2* | · | 3.7 | · | -3.7 | 1.1 | -0.6 | -2.0
Cc1ccc(OCC(=O)OCC(=O)NC2CCCC2)cc1C | 15.1* | · | 39.2 | · | -39.2 | -2.1 | -0.2 | 3.5
Cc1noc2ncnc(N3CCCC3)c12 | -1.9 | 10.2 | -5.2 | 0.11 | 5.2 | -2.9 | · | ·
CC(C(=O)O)c1ccc(C(=O)c2cccs2)cc1 (stereo not given) | 18.2* | · | 9.2 | · | -9.2 | 2.1 | -0.5 | 49.5*
Nc1ncnc2c(C3OC(CO)C(O)C3O)c[nH]c12 (stereo not given) | -4.0 | · | -2.8 | · | 2.8 | · | · | ·
COc1ccc(C(C)(NC(C)=O)c2nc(-c3cccc4cccnc34)cs2)cc1 (stereo not given) | 2.2 | · | · | · | · | · | · | ·
CC(=O)Nc1cc(N=Cc2ccc(O)cc2O)c(Cl)cc1Cl | -0.4 | -4.4 | -14.1 | 0.08 | 14.1 | -2.7 | · | ·
O=C(O)/C=C\C(=O)Nc1ccc(N2CCN(c3cccc(Cl)c3)CC2)cc1 | 16.8* | 11.2 | -31.4 | -0.07 | 31.4 | -1.3 | -0.7 | -5.0
O=C(Cn1c(=O)c2cccn2c2cccnc21)N1CCN(c2ccc(Cl)cc2)CC1 | 14.9* | 1.9 | -28.1 | · | 28.1 | -0.4 | -0.6 | -1.4
CCOc1ccc(N2CC(C(=O)NCCc3c[nH]c4ccc(OC)cc34)CC2=O)cc1 (stereo not given) | 17.6* | 2.8 | · | · | · | -2.6 | -0.4 | 3.2
COc1ccccc1CCNC(=O)c1ccccc1SCC(=O)N1CCCC1 | 4.0 | · | -31.4 | · | 31.4 | -2.0 | · | ·
Cc1ccc(C(=O)N=c2sccn2C)cc1C | 17.5* | -0.3 | 2.3 | · | -2.3 | -2.6 | -0.7 | -3.7
COc1ccc(CCNC(=O)CSc2nc(-c3ccco3)cc(C(F)(F)F)n2)cc1OC | 0.9 | -6.2 | 5.2 | -0.29 | -5.2 | -0.7 | · | ·
O=C(Nc1ccccc1)N1CCN(c2nc3ccccc3s2)CC1 | 27.4* | 7.9 | -10.4 | -0.18 | 10.4 | -0.7 | -0.5 | -0.5
COc1ccc(CC(=O)NCc2ccc3c(c2)cc(C)n3C)cc1OC | 0.6 | 1.4 | -25.1 | -0.14 | 25.1 | 2.5 | · | ·
O=C(c1ccc(Cl)c([N+](=O)[O-])c1)N1CCN(Cc2ccc3c(c2)OCO3)CC1 | 3.5 | -53.0 | -24.9 | -0.88 | 24.9 | -1.1 | · | ·
COCC1CCN(C(=O)c2cc(COc3ccc(-n4cncn4)cc3)on2)C1 (stereo not given) | 4.0 | 9.5 | 16.2 | · | -16.2 | 0.7 | · | ·
O=C(Cn1c2ccc(F)cc2c2nc3n(c(=O)c21)CCS3)Nc1ccc(Cl)cc1F | -3.4 | 3.2 | -8.1 | 1.27 | 8.1 | -1.6 | · | ·
COc1ccc(NC(=O)CSc2ccc(-c3ccccn3)nn2)cc1OC | 35.5* | -21.8 | 4.0 | -0.01 | -4.0 | -3.7 | -0.8 | 107.4*
Nc1nc(CN2CCN(c3cccc(Cl)c3)CC2)nc(N2CCCc3ccccc32)n1 | 24.2* | -8.2 | -8.1 | 0.68 | 8.1 | -3.8 | -0.3 | 77.3*
SMILES | HTR2A ag | Calb FLC | SR-BI uptake up | Ins promoter up | SR-BI HDL uptake | MIN6 prolif | OPRM1 ag | m5-HT2A ag conf
CC12CC3CC(C)(C1)CC(C(O)CN1CCOCC1)(C3)C2 (stereo not given) | 16.0* | 24.9 | -2.5 | · | 2.5 | -2.3 | -0.6 | 3.4
Cn1cnc2c(cnn2C)c1=N | 5.2 | · | 10.0 | · | -10.0 | · | · | ·
Cc1cc([N+](=O)[O-])ccc1NC(=O)c1cncc(Br)c1 | 15.8* | 3.1 | -6.9 | -0.34 | 6.9 | 0.0 | -0.5 | -4.9
NC(=O)CC(NC(=O)c1ccccc1)c1ccc(NC2CCCCCCC2)c([N+](=O)[O-])c1 (stereo not given) | 19.3* | -6.6 | -23.2 | · | 23.2 | -7.1 | 0.2 | -2.2
COc1ccc(-c2nc3n(c2C)CCC3)cc1 | 23.1* | 6.8 | 11.9 | -0.27 | -11.9 | -1.1 | -0.3 | 15.4*
CC1CCN(Cc2nnnn2CCCC(=O)NCCc2cnn(C)c2)CC1 | 15.6* | -2.1 | 7.0 | · | -7.0 | 3.4 | -0.7 | -5.4
Cc1nc2cc(-c3ccc(Br)cc3)[nH]n2c(=O)c1Cl | 17.6* | 1.0 | 12.7 | · | -12.7 | -3.5 | -0.6 | -3.2
O=C1CC(c2cccc(Cl)c2)C(n2cncn2)C(=O)C1C1NCCc2ccccc21 (stereo not given) | 15.7* | -1.3 | 14.6 | -0.39 | -14.6 | 1.3 | -0.6 | -3.8
COC(=O)[C@]12CCCCC=C1N(Cc1cccc3ccccc13)C(=O)[C@H](CC(=O)NCCCN1CCCC1=O)C2 | 3.1 | · | · | · | · | · | · | ·
S=C1NCCc2ccccc2C1c1ccccc1 (stereo not given) | -4.7 | 6.9 | 6.2 | · | -6.2 | 0.6 | · | ·
CCOC(=O)c1c2c(n(Cc3ccccc3)c1C)C(=O)C(=O)c1ccccc1-2 | 15.2* | · | -33.1 | · | 33.1 | · | 1.8* | 9.3
Oc1ccc(COCc2ccccc2)c2cccnc12 | -2.1 | 1.2 | -22.2 | · | 22.2 | -4.0 | · | ·
O=C(NCc1cccc(F)c1)C1CCN(C(=O)c2sccc2-n2cccc2)CC1 | -1.2 | 35.9 | -50.4 | · | 50.4 | 3.2 | · | ·
CCn1c(CNC(=O)COc2ccc(C(C)C)cc2)nnc1SCC(=O)Nc1ccccc1C(C)C | 18.2* | 8.1 | -68.8 | ? | 68.8 | -2.7 | -0.2 | 2.2
CCc1ccc([C@@H]2C[C@H]3[C@@H](CN2S(=O)(=O)c2ccc(C)cc2)C(=O)C[C@@H](c2ccc(C)cc2)N3S(=O)(=O)c2ccc(C)cc2)cc1 | -2.6 | · | · | · | · | · | · | ·
